# Source: ChEMBL document CHEMBL5257087, “Anti-inflammatory Activity of Tanshinone-Related Diterpenes from Perovskia artemisioides Roots” (2023)
# Active and inactive are the calls of the source. The rule behind the calls is not given here.
# What was measured:
# [1] = system: J774.A1; test: Antiproliferative activity against mouse J774.A1 cells assessed as reduction in cell viability at 100 uM incubated for 24 hrs by MTT assay; format: functional, cell-based
# In short: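 J774A.1 cells at 5 × 10^4 cells/well adhered 3 h, then were incubated 24 h with compound serial dilutions (100–12.5 μM). MTT (5 mg/mL stock) was added for 3 h, formazan dissolved in DMSO, and OD read at 570 nm. The value is the % dead cells, 100 − [(OD treated/OD control) × 100]. 6-Mercaptopurine (1 μM) was the reference. At least three experiments, each in triplicate.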
# [2] = system: J774.A1; test: Antiinflammatory activity in mouse J774.A1 macrophages assessed as inhibition of LPS-induced NO production at 12.5 to 50 uM preincubated for 1 hr followed by LPS stimulation and measured after 24 hrs by griess reagent based assay; format: functional, cell-based; conditions: dose 12.5-50 µM, time 25.0 hrs
# In short: (§1)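 Macrophages adhered 3 h at 5 × 10^4 cells/well, then were exposed to compound (50–12.5 μM) for 1 h before E. coli LPS (10 μg/mL) was added. After 24 h, nitrite in the medium was reacted with Griess reagent for 10 min at room temperature and absorbance read at 550 nm. Values are in μM from a sodium nitrite standard curve. L-NAME (1 μM) served as reference. Data are mean ± SEM, n ≥ 3, triplicate.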
# [3] = system: J774.A1; test: Antiinflammatory activity in mouse J774.A1 macrophages assessed as inhibition of LPS-induced iNOS expression at 12.5 to 50 uM preincubated for 1 hr followed by LPS stimulation and measured after 24 hrs by cytofluorimetry analysis; format: functional, cell-based; conditions: dose 12.5-50 µM, time 25.0 hrs
# In short: (§2)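 J774A.1 cells plated at 5 × 10^4 cells/well and allowed to adhere 3 h at 37 °C. Compounds were added 1 h before and then together with E. coli LPS (10 μg/mL) for 24 h. Cells were fixed and permeabilized, then stained with anti-iNOS or anti-COX-2 and a secondary antibody. Read as mean fluorescence intensity by flow cytometry. Indomethacin (1 μM) served as positive control. At least three independent experiments, each in triplicate.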
# [4] = system: J774.A1; test: Antiinflammatory activity in mouse J774.A1 macrophages assessed as inhibition of LPS-induced COX2 expression at 12.5 to 50 uM preincubated for 1 hr followed by LPS stimulation and measured after 24 hrs by cytofluorimetry analysis; format: functional, cell-based; conditions: dose 12.5-50 µM, time 25.0 hrs; in short: as §2
# [5] = system: J774.A1; test: Antioxidant activity in mouse J774.A1 macrophages assessed as inhibition of LPS-induced nitrotyrosine formation at 25 to 50 uM preincubated for 1 hr followed by LPS stimulation and measured after 24 hrs by cytofluorimetry analysis; format: functional, cell-based; conditions: dose 25-50 µM, time 25.0 hrs
# In short: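 J774A.1 cells (5 × 10^4 cells/well, 3 h adherence) were pretreated with compound (50–12.5 µM) for 1 h, then LPS (10 µg/mL) was added. After 24 h cells were PBS-washed, fixed for 20 min and permeabilized for 30 min. Rabbit anti-nitrotyrosine and secondary antibody were each applied for 30 min. Read-out was flow-cytometric mean fluorescence intensity versus LPS alone. Means ± SEM, ≥3 independent experiments, each in triplicate.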
# [6] = system: J774.A1; test: Antioxidant activity in mouse J774.A1 macrophages assessed as inhibition of LPS-induced intracellular ROS production at 12.5 to 50 uM preincubated for 1 hr followed by LPS stimulation and measured after 24 hrs by DCFH2-DA probe based fluorescence analysis; format: functional, cell-based; conditions: dose 12.5-50 µM, time 25.0 hrs
# In short: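 Macrophages (J774A.1, 5 × 10^4 cells/well, 3 h adherence) were given the compound (50–12.5 µM) 1 h before and during LPS (10 µg/mL). After 24 h cells were collected and washed twice in PBS, then loaded with 10 µM H2DCF-DA in PBS at 37 °C for 15 min. DCF fluorescence was read by flow cytometry as mean fluorescence intensity versus LPS alone. Means ± SEM, ≥3 independent experiments, each in triplicate.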
# [7] = system: J774.A1; test: Antiinflammatory activity in mouse J774.A1 macrophages assessed as inhibition of LPS-induced NO production at 1 uM preincubated for 1 hr followed by LPS stimulation and measured after 24 hrs by griess reagent based assay; format: functional; conditions: time 25 hrs
# In short: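 Murine J774A.1 cells (DMEM, 10% FBS) were plated at 5 × 10^4 cells/well and allowed to adhere for 3 h at 37 °C in 5% CO2. They were exposed to the agent in fresh medium for 1 h, then to E. coli LPS at 10 µg/mL for 24 h. Medium nitrite was measured with Griess reagent (10 min, room temperature, A550) and converted to µM against a sodium nitrite standard. Means ± SEM, ≥3 independent experiments, each in triplicate.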
# [8] = system: J774.A1; test: Antiinflammatory activity in mouse J774.A1 macrophages assessed as inhibition of LPS-induced iNOS expression at 1 uM preincubated for 1 hr followed by LPS stimulation and measured after 24 hrs by cytofluorimetry analysis; format: functional; conditions: time 25 hrs
# In short: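 J774A.1 cells were plated at 5 × 10^4 cells/well and allowed to adhere for 3 h. The agent was added 1 h before LPS (10 µg/mL) and kept during stimulation; cells were harvested after 24 h. Cells were washed in PBS, fixed for 20 min and permeabilized for 30 min. Anti-iNOS primary and secondary antibodies were each applied for 30 min. Read-out was flow-cytometric mean fluorescence intensity versus LPS alone. Means ± SEM, ≥3 independent experiments, each in triplicate.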
# [9] = system: J774.A1; test: Antiinflammatory activity in mouse J774.A1 macrophages assessed as inhibition of LPS-induced COX2 expression at 1 uM preincubated for 1 hr followed by LPS stimulation and measured after 24 hrs by cytofluorimetry analysis; format: functional; conditions: time 25 hrs; in short: as §2
# [10] = system: J774.A1; test: Antiinflammatory activity in mouse J774.A1 macrophages assessed as reduction in LPS-induced nitrite production at 12.5 to 50 uM preincubated for 1 hr followed by LPS stimulation and measured after 24 hrs by griess reagent based assay; format: functional, cell-based; conditions: dose 12.5-50 µM, time 25.0 hrs; in short: as §1
# [11] = system: J774.A1; test: Antioxidant activity in mouse J774.A1 macrophages assessed as inhibition of LPS-induced nitrotyrosine formation at 12.5 to 50 uM preincubated for 1 hr followed by LPS stimulation and measured after 24 hrs by cytofluorimetry analysis; format: functional, cell-based; conditions: dose 12.5-50 µM, time 25.0 hrs
# In short: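 Cells were pretreated 1 h with compound (50–12.5 μM), then LPS (10 μg/mL) was added for 24 h. Cells were harvested, PBS-washed, fixed 20 min and permeabilized 30 min. They were stained 30 min with rabbit anti-nitrotyrosine, then 30 min with secondary antibody. Mean fluorescence intensity was read by flow cytometry. L-NAME and indomethacin (1 μM each) were positive controls. Mean ± SEM of at least three experiments, each in triplicate.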
Structure (SMILES),Activity [1],inhibition [2],inhibition [3],inhibition [4],also measured
C[C@H]1CO[C@]2(C1)OC(=O)c1cc3c(cc12)CC(C)(C)CC3,Active,,,,
CC(C)c1cc2c(cc1O)[C@@]1(C)CCCC(C)(C)C1=C(O)C2=O,Active,Active,Active,Active,
C[C@H]1COC2=C1C(=O)C(=O)c1c2ccc2c1CCCC2(C)C,Active,Active,Active,Active,inhibition [5]: Active; inhibition [6]: Active
COC(=O)[C@@H](N)CCCNC(=N)N[N+](=O)[O-],,,,,inhibition at 1 µM [7]: 51.2%; inhibition at 1 µM [8]: 47.1%
CC(C)c1cc2ccc3c(c2oc1=O)CCCC3(C)C,Active,,,,
CC(C)c1cc2c(cc1O)[C@@]1(CO)CCCC(C)(C)[C@@H]1CC2,Active,Active,Active,Active,
COC(=O)/C(=C\c1ccc2c3c1C(=O)O[C@H]3CCC2(C)C)C(C)C,Active,Active,Active,Active,
COc1ccc2c(c1)c(CC(=O)O)c(C)n2C(=O)c1ccc(Cl)cc1 [INDOMETHACIN],,,,,inhibition at 1 µM [9]: 47.8%
Cc1coc2c1C(=O)C(=O)c1c-2ccc2c1C(=O)CCC2(C)C,,Active,Active,Active,Activity [10]: Active; inhibition [11]: Active; inhibition [6]: Active
CC(C)/C(=C/c1ccc2c3c1C(=O)O[C@H]3CCC2(C)C)C(=O)O,,Active,Active,Active,
CC(C)C1=CC2=C(C(=O)C1=O)[C@@]1(C)CCCC(C)(C)C1C[C@@H]2O (stereo not given in full),Active,,,,
CC(C)c1cc2ccc3c(c2c(O)c1O)C(=O)CCC3(C)C,Active,,,,
Cc1cc2ccc3c(c2cc(O)c1=O)CCCC3(C)C,Active,,,,
